ChEMBL document CHEMBL1140865, “Studies on anti-HIV quinolones: new insights on the C-6 position” (Bioorg Med Chem, 2009)
Converted amounts (≈) assume the structure as drawn.

Legend:
[1] = Selectivity index, ratio of CC50 for human MT4 cells to EC50 for HIV 3B; type: toxicity, cell-based; details: read-out: Ratio CC50/EC50
[2] = test system: Human immunodeficiency virus; assay: Antiviral activity against HIV ROD in human MT4 cells assessed as inhibition of virus-induced cytopathogenicity by MTT assay; type: functional, organism-based; details: Human immunodeficiency virus 2, ROD
Procedure, shortened: (§1)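 MT-4 cells resuspended at 6 × 10⁵ cells/mL, infected with HIV-1 IIIB or HIV-2 ROD at 100–300 CCID50, serial 5-fold compound dilutions. After 5 days, viability read by MTT reduction at 540 and 690 nm, median OD of three wells. EC50 = concentration giving 50% protection from viral cytopathic effect; mean ± SD of three separate experiments.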

[3] = Cytotoxicity against mock-infected human MT4 cells by MTT assay; type: cell-based
Procedure, shortened: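 Mock-infected MT-4 cells (6 × 10⁵ cells/mL) exposed to serial 5-fold compound dilutions in parallel with infected cultures. After 5 days, viability measured by MTT formazan absorbance (540 and 690 nm; median OD of three wells). CC50 = concentration reducing OD540 of mock-infected control by 50%; mean ± SD of three separate experiments.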

[4] = test system: Human immunodeficiency virus; assay: Antiviral activity against HIV 3B in human MT4 cells assessed as inhibition of virus-induced cytopathogenicity by MTT assay; type: functional, organism-based; details: Human immunodeficiency virus 1, 3B; procedure, shortened: as §1
[5] = Selectivity index, ratio of CC50 for human MT4 cells to EC50 for HIV ROD; type: toxicity, cell-based; details: read-out: Ratio CC50/EC50
[6] = Cytotoxicity against mock-infected human PBMC; type: cell-based
Procedure, shortened: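 Mock-infected PHA-stimulated PBMCs cultured with serial compound dilutions. Viability determined by trypan blue exclusion. CC50 = concentration reducing viability by 50%; mean ± SD of at least two separate experiments.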

[7] = Selectivity index, ratio of IC50 for human PBMC to IC50 for HIV 3B
[8] = test system: Human immunodeficiency virus; assay: Antiviral activity against HIV 3B in PHA-stimulated human PBMC assessed as inhibition of p24 antigen production by ELISA; type: functional, organism-based; details: Human immunodeficiency virus 1, 3B
Procedure, shortened: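 PBMCs from healthy donors isolated by density centrifugation, PHA-stimulated 3 days, washed, plated at 2 × 10⁵ per 200 µL with serial compound dilutions and infected with HIV at 1000 CCID50 per mL. On day 4, supernatant partly replaced with fresh compound-containing medium. At day 7, p24 in supernatant measured by ELISA. EC50 = 50% inhibition of p24; mean ± SD, at least two experiments.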

Row | Structure (SMILES) | selectivity ratio [1] | EC50 [2] [µg/mL] | CC50 [3] [µg/mL] | EC50 [4] [µg/mL] | selectivity ratio [5] | CC50 [6] [µg/mL] | Ratio CC50/EC50 [7] | EC50 [8] [µg/mL]
1 | Cc1ccnc2c1NC(=O)c1cccnc1N2C1CC1 [NEVIRAPINE] | > 176 | > 4 | > 4 | 0.023 (≈ 0.0864 µM) | – | – | – | –
2 | Cn1cc(C(=O)O)c(=O)c2cc(O)c(N3CCN(c4nc5ccccc5s4)CC3)cc21 | < 1 | > 0.02 | 0.02 (≈ 0.0458 µM) | > 0.02 | < 1 | – | – | –
3 | Cn1cc(C(=O)O)c(=O)c2cc(C(F)(F)F)c(N3CCN(c4ccccn4)CC3)cc21 | < 1 | > 13.9 | 13.9 (≈ 32.2 µM) | > 13.9 | < 1 | – | – | –
4 | Cn1cc(C(=O)O)c(=O)c2cc(C(F)(F)F)c(N3CCN(c4cccc(C(F)(F)F)c4)CC3)cc21 | < 1 | > 1.65 | 1.65 (≈ 3.3 µM) | > 1.65 | < 1 | – | – | –
5 | COc1cc2c(=O)c(C(=O)O)cn(C)c2cc1N1CCN(c2ccccn2)CC1 | 5 | 0.4 (≈ 1.01 µM) | 2.55 (≈ 6.47 µM) | 0.47 (≈ 1.19 µM) | 6.5 | 8.46 (≈ 21.4 µM) | 5 | 1.78 (≈ 4.51 µM)
6 | Cn1cc(C(=O)O)c(=O)c2cc(O)c(N3CCN(c4ccc5ccccc5n4)CC3)cc21 | 6 | 0.033 (≈ 0.0767 µM) | 0.47 (≈ 1.09 µM) | 0.08 (≈ 0.186 µM) | 14 | 1.91 (≈ 4.44 µM) | 7 | 0.26 (≈ 0.604 µM)
7 | Cn1cc(C(=O)O)c(=O)c2cc(O)c(N3CCN(c4cnccn4)CC3)cc21 | < 1 | > 125 | > 125 | > 125 | < 1 | – | – | –
8 | Cc1cn([C@H]2C[C@H](N=[N+]=[N-])[C@@H](CO)O2)c(=O)[nH]c1=O [ZIDOVUDINE] | 1340 | 0.0008 (≈ 0.00299 µM) | 2.01 (≈ 7.52 µM) | 0.0015 (≈ 0.00561 µM) | 2480 | – | – | –
9 | Cn1cc(C(=O)O)c(=O)c2cc(C(F)(F)F)c(N3CCN(c4nc5ccccc5s4)CC3)cc21 | < 1 | > 0.54 | 0.54 (≈ 1.11 µM) | > 0.54 | < 1 | – | – | –
10 | COc1cc2c(=O)c(C(=O)O)cn(C)c2cc1N1CCN(c2nc3ccccc3s2)CC1 | < 1 | > 0.05 | 0.05 (≈ 0.111 µM) | > 0.05 | < 1 | – | – | –
11 | Cn1cc(C(=O)O)c(=O)c2cc(N)c(N3CCN(c4ccccn4)CC3)cc21 | 15 | 0.097 (≈ 0.256 µM) | – | 0.058 (≈ 0.153 µM) | 10 | – | – | –
12 | Cn1cc(C(=O)O)c(=O)c2cc(O)c(N3CCN(c4cccc(C(F)(F)F)c4)CC3)cc21 | – | ≥ 0.133 | 1.13 (≈ 2.53 µM) | ≥ 1.13 | – | 1.61 (≈ 3.6 µM) | 4 | 0.4 (≈ 0.894 µM)
13 | Cn1cc(C(=O)O)c(=O)c2cc(O)c(N3CCN(c4ccccn4)CC3)cc21 | > 68 | 1.31 (≈ 3.44 µM) | > 125 | 1.85 (≈ 4.86 µM) | > 96 | ≥ 17.2 | >=44 | 0.39 (≈ 1.03 µM)
